Active and inactive are the calls of the source. The calls are words filed in the database; no cut-off is given here.
How the values were obtained:
Assay type in all cases: functional, cell-based
C2C12 [1] = assay: Induction of cell differentiation in mouse C2C12 cells assessed as myosin heavy chain expression at 1 uM
Method in brief: (§1)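 Mouse C2C12 myoblasts were treated with statin. Differentiation was read as myosin heavy chain expression by immunofluorescence.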

RD [2] = assay: Induction of cell differentiation of human RD cells assessed as troponin expression after 4 days by immunofluorescence method
Method in brief: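 Human RD embryonal rhabdomyosarcoma cells were treated in normal growth medium for four days, then scored for differentiation.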

RD [3] = assay: Inhibition of anchorage-independent growth in human RD cells at 10 uM
Method in brief: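 Human RD embryonal rhabdomyosarcoma cells were treated and scored for anchorage-independent growth on soft agar.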

C2C12 [4] = assay: Inhibition of shATP citrate lyase-induced cell differentiation in mouse C2C12 assessed as myosin heavy chain expression at 100 nM
C2C12 [5] = assay: Inhibition of serum withdrawal-induced cell differentiation in mouse C2C12 cells assessed as myosin heavy chain expression
C2C12 [6] = assay: Induction of cell differentiation in mouse C2C12 cells assessed as myosin heavy chain expression at 5 uM; method in brief: as §1
C2C12 [7] = assay: Induction of cell differentiation in mouse C2C12 cells assessed as myosin heavy chain expression at 10 uM in presence of 250 uM cholesterol
C2C12 [8] = assay: Induction of cell differentiation in mouse C2C12 cells assessed as myosin heavy chain expression at 10 uM; method in brief: as §1

CC(C)c1c(C(=O)Nc2ccccc2)c(-c2ccccc2)c(-c2ccc(F)cc2)n1CC[C@@H](O)C[C@@H](O)CC(=O)O
Activity (C2C12 [1]): Active

CC(C)n1c(/C=C/C(O)CC(O)CC(=O)O)c(-c2ccc(F)cc2)c2ccccc21 (centres undefined)
Activity (RD [2]): Active | inhibition (RD [3]): Active | Activity (C2C12 [1]): Active

CC(/C=C/C(=O)NO)=C\[C@@H](C)C(=O)c1ccc(N(C)C)cc1
inhibition (C2C12 [4]): Active

CC(C)CCC[C@@H](C)[C@H]1CC[C@H]2[C@@H]3CC=C4C[C@@H](O)CC[C@]4(C)[C@H]3CC[C@]12C
inhibition (C2C12 [5]): Active

CC[C@H](C)C(=O)O[C@H]1C[C@H](O)C=C2C=C[C@H](C)[C@H](CC[C@@H](O)C[C@@H](O)CC(=O)O)[C@H]21
Activity (C2C12 [6]): Active | Activity (C2C12 [7]): Active | Activity (C2C12 [8]): Active
